Measurements published in ChEMBL document CHEMBL5321262, “Antiviral Activity of Cannabidiolic Acid and Its Methyl Ester against SARS-CoV-2” (J Nat Prod, 2023).
The source made the active and inactive calls. The calls are words filed in the database; no cut-off is given here.

Tests used:
[1] = Cytotoxicity against African green monkey Vero E6 cells measured after 72 hrs by LDH assay; format: toxicity, cell-based, Vero C1008; details: chlorocebus sabaeus
Summary of the method: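 Vero E6 seeded at 2 × 10^4 cells/well and held overnight at 37 °C, 5% CO2. Compounds added at final 2.3–300.0 µM (8 two-fold steps) with DMSO fixed at 0.5% v/v. After 72 h, LDH-WST read-out at 490 nm, with % cytotoxicity taken against DMSO control. CC50 from nonlinear dose–response regression.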

SARS-CoV-2 [2] = experiment: Antiviral activity against SARS-CoV-2 Italian strain PV10734 infected in African green monkey Vero E6 cells assessed as reduction in virus-induced cytopathic effect preincubated with virus for 1 hr followed by infection with cells and measured after 72 hrs by microscopic analysis; format: functional, organism-based; details: Severe acute respiratory syndrome coronavirus 2, time 73.0 hrs
SARS-CoV-2 [3] = experiment: Antiviral activity against SARS-CoV-2 Italian strain PV10734 infected in African green monkey Vero E6 cells assessed as reduction in virus titers of progeny virus in supernatant measured after 72 hrs by CPE assay; format: functional, organism-based; details: Severe acute respiratory syndrome coronavirus 2, PV10734, Vero C1008, 72 h
[4] = Stability of compound in cell culture media at 37.5 uM measured upto 30 mins by UHPLC-HRMS analysis; format: physicochemical; details: 0.5 h
SARS-CoV-2 [5] = experiment: Antiviral activity against SARS-CoV-2 Italian strain PV10734 infected in African green monkey Vero E6 cells assessed as reduction in virus-induced cytopathic effect at 37.5 uM preincubated with virus for 1 hr followed by infection with cells and measured after 72 hrs by microscopic analysis; format: functional, organism-based; details: Severe acute respiratory syndrome coronavirus 2, time 73.0 hrs
[6] = Stability of compound in African green monkey Vero E6 cell lysates assessed as decarboxylation at 37.5 uM measured upto 30 mins by UHPLC-HRMS analysis; format: ADME, subcellular; details: chlorocebus sabaeus, vero c1008, 0.5 h
SARS-CoV-2 [7] = experiment: Antiviral activity against SARS-CoV-2 Italian strain PV10734 infected in African green monkey Vero E6 cells assessed as reduction in viral replication at 37.5 uM measured at 72 hrs post-infection by qRT-PCR analysis; format: functional, organism-based; details: Severe acute respiratory syndrome coronavirus 2
SARS-CoV-2 [8] = experiment: Antiviral activity against SARS-CoV-2 Italian strain PV10734 infected in African green monkey Vero E6 cells assessed as inhibition of virus titers of progeny virus in supernatant at 37.5 uM measured after 72 hrs by CPE assay relative to control; format: functional; details: Severe acute respiratory syndrome coronavirus 2, PV10734, Vero C1008
SARS-CoV-2 [9] = experiment: Antiviral activity against SARS-CoV-2 Italian strain PV10734 infected in African green monkey Vero E6 cells assessed as reduction in virus-induced cytopathic effect at 75 uM preincubated with virus for 1 hr followed by infection with cells and measured after 72 hrs by microscopic analysis; format: functional, organism-based; details: Severe acute respiratory syndrome coronavirus 2, time 73.0 hrs
SARS-CoV-2 [10] = experiment: Antiviral activity against SARS-CoV-2 Italian strain PV10734 infected in African green monkey Vero E6 cells assessed as reduction in viral replication at 75 uM measured at 72 hrs post-infection by qRT-PCR analysis; format: functional, organism-based; details: Severe acute respiratory syndrome coronavirus 2
SARS-CoV-2 [11] = experiment: Antiviral activity against SARS-CoV-2 Italian strain PV10734 infected in African green monkey Vero E6 cells assessed as inhibition of virus titers of progeny virus in supernatant at 75 uM measured after 72 hrs by CPE assay relative to control; format: functional; details: Severe acute respiratory syndrome coronavirus 2, PV10734, Vero C1008
[12] = Stability of compound in African green monkey Vero E6 cell lysates assessed as decarboxylation at 75 uM measured upto 30 mins by UHPLC-HRMS analysis; format: ADME, subcellular; details: chlorocebus sabaeus, vero c1008, 0.5 h

Row | Structure (SMILES) | CC50 at 72 h [1] | Activity (SARS-CoV-2 [2]) | also measured
1 | CCCc1cc(O)c(C/C=C(\C)CCC=C(C)C)c(O)c1 | 58.1 µM | inactive | 
2 | C=C(C)[C@@H]1CCC(C)=C[C@H]1c1c(O)cc(CCCCC)c(C(=O)OC)c1O | 52.4 µM |  | IC50 (SARS-CoV-2 [3]): 18.4 µM; Stability [4]: Stable; Activity (SARS-CoV-2 [5]): Active; Stability [6]: Stable; Activity (SARS-CoV-2 [7]): Active; inhibition at 37.5 µM (SARS-CoV-2 [8]): > 90%
3 | CCCCCc1cc(O)c2c(c1)OC(C)(CCC=C(C)C)C=C2 (stereo not given) [CANNABICHROMENE] | 59.3 µM | inactive | 
4 | C=C(C)[C@@H]1CCC(C)=C[C@H]1c1c(O)cc(CCCCC)c(C(=O)O)c1O [CANNABIDIOLIC ACID] | 119 µM |  | IC50 (SARS-CoV-2 [3]): 42.7 µM; Activity (SARS-CoV-2 [9]): Active; Activity (SARS-CoV-2 [10]): Active; inhibition at 75 µM (SARS-CoV-2 [11]): > 90%; Stability [12]: Unstable
5 | C=C(C)[C@@H]1CCC(C)=C[C@H]1c1c(O)cc(CCCCC)cc1O [CANNABIDIOL] | 28.9 µM | inactive | 
6 | C=C(C)[C@@H]1CCC(C)=C[C@H]1c1c(O)cc(CCC)cc1O [CANNABIDIVARIN] | 26 µM | inactive | 
7 | CCCCCc1cc(O)c(C/C=C(\C)CCC=C(C)C)c(O)c1C(=O)O [CANNABIGEROLIC ACID] | 43.9 µM | inactive | 
8 | CCCCCc1cc(O)c(C/C=C(\C)CCC=C(C)C)c(O)c1 [CANNABIGEROL] | 58 µM | inactive | 
